Data as given in article PMC6894423 (Journal of molecular and cellular cardiology, 2019).
Entries after “also recorded” stand apart in the source; their conditions may differ.

Experiments:
mAb TnI-1 = test: Competitive ELISA affinity titration against mAb TnI-1; assay type: binding; details: compared with wild type at ~0.1 μM (Figure 8)
Procedure, shortened: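 Wells coated overnight at 4°C with purified bovine cardiac TnI in pH 7.0 PIPES/KCl/MgCl2 buffer, then blocked with 1% BSA. mAb TnI-1 was added at a preset sub-maximal level together with serial dilutions of biologically or chemically made peptide. Detection used HRP anti-mouse IgG and H2O2-ABTS, read at 420 nm every 5 min for 30 min. Triplicate wells; each assay repeated.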

[1] = tested on: skinned rat ventricular papillary muscle; test: Force-pCa contractility of skinned rat ventricular papillary muscle; assay type: cell-based; details: 20 μM peptide, 15°C
Procedure, shortened: (§1)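 Left ventricular papillary muscle was cryosectioned at 35 μm, cut into 140–150 μm strips and stored at −20°C in glycerol relaxing buffer. Strips were clip-mounted, skinned 20 min in 1% Triton X-100 and set to sarcomere length 2.0 or 2.3 μm. Isometric force was read at pCa 6.5–4.5 at 15°C, then repeated with 20 μM peptide. Curves were Hill-fitted and compared by paired t-test.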

[2] = tested on: skinned mouse EDL muscle fibers; test: Force-pCa contractility of skinned mouse EDL muscle fibers; assay type: cell-based; details: 20 μM peptide; sarcomere length 2.7 μm; 15°C; N = 4
Procedure, shortened: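 Whole EDL from adult C57BL/6 mice was split along the fibres in relaxing buffer and stored at −20°C in 50% glycerol buffer. Fibres were mounted on T-clips, further skinned 20 min in 1% Triton X-100 and set to sarcomere length 2.7 μm. Force was read at pCa 6.5–4.5 at 15°C, before and after adding 20 μM peptide; curves were Hill-fitted.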

[3] = tested on: skinned mouse ventricular papillary muscle; test: Force-pCa contractility of skinned mouse ventricular papillary muscle; assay type: cell-based; details: 20 μM peptide, 15°C
Procedure, shortened: as §1

[4] = target: bovine cardiac α-tropomyosin (bovine, UniProt Q5KR49 1-284); test: ELISA

“HcTnI-C27-H: R192H mutant of the C-terminal 27 amino acid peptide of human cardiac TnI (ENREVGDWHKNIDALSGMEGRKKKFES; left off: Tx3 metal-binding tag, N-terminal, cleaved | SUMO, N-terminal, cleaved)” was tested, and the “Effect on competition for mAb TnI-1 compared with wild type peptide” value (mAb TnI-1) was “only minimum effect”.

With “HcTnI-C27: C-terminal 27 amino acid peptide of human cardiac TnI (ENREVGDWRKNIDALSGMEGRKKKFES; left off: Tx3 metal-binding tag, N-terminal, cleaved | SUMO, N-terminal, cleaved)” the “Effect on Ca^2+-sensitization by increasing sarcomere length, rat” value ([1]; SL increased from 2.0 μm to 2.3 μm) was “completely diminishing the Ca^2+-sensitization effect; also recorded: diminished the Ca^2+-sensitization effect”, the “Effect on cooperativity (n), rat, SL 2.0 μm” value ([1]; sarcomere length 2.0 μm, pH 7.0, N = 4) was “small effect on lowering pCa50 and cooperativity” and the “Effect on cooperativity (n), rat, SL 2.3 μm” value ([1]; sarcomere length 2.3 μm, pH 7.0, n = 3) was “significantly decreased Ca^2+ sensitivity and cooperativity (n)”. The “Effect on myofilament Ca^2+ sensitivity, mouse EDL” value [2] was “myofilament Ca^2+-desensitization effect predominantly in the activated state; also recorded: decreases in myofilament Ca^2+ sensitivity in the activated state at higher Ca^2+ concentrations”, the “Maximum force production, mouse EDL” value [2] was “without change of maximum force production” and the “Effect on force-pCa curves, mouse cardiac, both sarcomere lengths” value ([3]; SL 2.0 μm and 2.3 μm) was “right-shifts of the force-pCa curves”. The “Effect on Ca^2+-sensitivity (force-pCa curve), mouse cardiac, SL 2.0 μm” value ([3]; sarcomere length 2.0 μm, N = 3) was “more obvious at sarcomere length of 2.0 μm in the activated state; also recorded: decreased Ca^2+-sensitivity”, the “Effect on cooperativity (n), mouse cardiac, SL 2.0 μm” value ([3]; sarcomere length 2.0 μm, N = 3) was “significantly lowered cooperativity” and the “Effect on Ca^2+-sensitivity (force-pCa curve), mouse cardiac, SL 2.3 μm” value ([3]; sarcomere length 2.3 μm, n = 4) was “decreased Ca^2+-sensitivity”.

ENREVGDWRKNIDALSGMEGRKKKFES (peptide, UniProt P19429 184-210, looked up) [C-terminal 27 amino acid peptide of human cardiac TnI (HcTnI-C27), free peptide]: binds [4].
